Source: ChEMBL document CHEMBL4715691, “Synthesis of Triphenylethylene Bisphenols as Aromatase Inhibitors That Also Modulate Estrogen Receptors” (J Med Chem, 2016)

Legend:
[1] = biological target: T1, Estrogen receptor (Homo sapiens) (UniProt P03372); assay: Displacement of ES2 from recombinant human ER-alpha at 100 uM incubated for 2 hrs by fluorescence based assay relative to control
T1 sequence (whole entry): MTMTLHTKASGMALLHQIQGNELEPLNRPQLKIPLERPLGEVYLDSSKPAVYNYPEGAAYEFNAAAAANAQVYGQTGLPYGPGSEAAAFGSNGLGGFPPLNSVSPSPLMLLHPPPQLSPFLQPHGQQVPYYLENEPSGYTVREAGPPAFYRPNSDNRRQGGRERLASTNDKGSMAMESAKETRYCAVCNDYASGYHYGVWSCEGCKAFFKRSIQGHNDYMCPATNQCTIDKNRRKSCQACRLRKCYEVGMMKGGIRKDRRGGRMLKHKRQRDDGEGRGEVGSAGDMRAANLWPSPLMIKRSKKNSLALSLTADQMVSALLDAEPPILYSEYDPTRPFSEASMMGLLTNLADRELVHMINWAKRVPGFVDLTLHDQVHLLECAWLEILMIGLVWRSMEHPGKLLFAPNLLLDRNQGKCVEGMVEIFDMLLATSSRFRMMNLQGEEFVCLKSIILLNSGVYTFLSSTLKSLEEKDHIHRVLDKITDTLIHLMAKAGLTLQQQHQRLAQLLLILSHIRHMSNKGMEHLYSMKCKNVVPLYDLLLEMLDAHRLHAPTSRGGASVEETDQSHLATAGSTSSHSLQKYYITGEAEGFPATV
Outline: (§1)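 Fluorescence polarization competition: test compound at 100 μM, 9 nM ES2 with 30 nM recombinant human ER-α in ES2 screening buffer (100 mM potassium phosphate, 100 µg/mL BGG, 0.02% NaN₃). Incubated 2 h protected from light, ex/em 485/530. Percent of remaining polarization versus vehicle control. Means of at least three experiments.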

[2] = biological target: Estrogen receptor beta (Homo sapiens) (UniProt Q92731); assay: Displacement of ES2 from recombinant human ER-beta at 100 uM incubated for 2 hrs by fluorescence based assay relative to control
Chain of Estrogen receptor beta (Homo sapiens) (Q92731 whole entry): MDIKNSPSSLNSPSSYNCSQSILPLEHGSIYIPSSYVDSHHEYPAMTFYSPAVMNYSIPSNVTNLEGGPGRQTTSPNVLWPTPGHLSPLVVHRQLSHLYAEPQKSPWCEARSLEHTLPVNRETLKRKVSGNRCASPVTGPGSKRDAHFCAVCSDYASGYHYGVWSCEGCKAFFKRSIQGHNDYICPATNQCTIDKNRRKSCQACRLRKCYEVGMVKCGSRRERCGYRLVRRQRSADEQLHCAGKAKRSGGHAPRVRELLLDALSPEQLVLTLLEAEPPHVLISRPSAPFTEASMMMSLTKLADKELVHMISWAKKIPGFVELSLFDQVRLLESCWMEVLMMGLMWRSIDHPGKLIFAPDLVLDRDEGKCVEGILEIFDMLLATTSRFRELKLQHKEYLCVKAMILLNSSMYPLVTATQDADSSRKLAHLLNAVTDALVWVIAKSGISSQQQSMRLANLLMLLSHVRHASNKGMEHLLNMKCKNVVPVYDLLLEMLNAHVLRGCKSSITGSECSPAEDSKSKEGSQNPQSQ
Outline: as §1, with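 “with 20” for “with 30”, “human ER-β” for “human ER-α”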

MCF7 [3] = assay: Selective estrogen receptor modulator activity in human MCF7 cells assessed as E2-induced progesterone receptor mRNA expression level at 1 uM incubated for 24 hrs by real time PCR analysis (reference value: 100%); assay type: cell-based; conditions: filed as modulator
Outline: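 MCF-7 cells grown in MEM with 10% FBS, then held 72 h in charcoal-stripped FBS. […] Genomic DNA removed, RNA extracted, PGR mRNA measured by real-time PCR (40 cycles) from Ct values.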

MCF7 [4] = assay: Antagonist activity at estrogen receptor in human MCF7 cells assessed as E2-induced progesterone receptor mRNA expression level at 1 uM incubated for 24 hrs by real time PCR analysis (reference value: 100%); assay type: cell-based; set-up: scale not given: the % may be the effect or the level left; conditions: filed as antagonist
Outline: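 ER-positive MCF-7 cells grown in MEM with 10% FBS, 37 °C, 5% CO2, then preconditioned 72 h in charcoal-stripped FBS. […] RNA extracted after genomic DNA removal; PGR mRNA quantified by real-time PCR from threshold cycle, 40 cycles.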

| SMILES | inhibition ([1]; filed as modulator) | inhibition ([2]; filed as modulator) | inhibition [1] | inhibition [2] | Activity (MCF7 [3]) | Activity (MCF7 [4]) |
| --- | --- | --- | --- | --- | --- | --- |
| Nc1cccc(C(Cn2ccnc2)=C(c2ccc(O)cc2)c2ccc(O)cc2)c1 | 60% | 71% |  |  |  |  |
| Nc1ccc(C(Cn2cnnc2)=C(c2ccc(O)cc2)c2ccc(O)cc2)cc1 |  |  | 13% | 36% |  |  |
| Nc1ccc(C(Cn2ccnc2)=C(c2ccc(O)cc2)c2ccc(O)cc2)cc1 | > 90% | > 90% |  |  | 26% |  |
| Oc1ccc(C(=C(Cn2ccnc2)c2ccc(O)c(F)c2)c2ccc(O)cc2)cc1 | > 90% | > 90% |  |  | 26% |  |
| Oc1ccc(C(Cn2cncn2)=C(c2ccc(O)cc2)c2ccc(O)cc2)cc1 | 45% | 40% |  |  |  |  |
| Oc1ccc(C(=C(Cn2ccnc2)c2cccc(O)c2)c2ccc(O)cc2)cc1 |  |  | 0% | 29% |  |  |
| Oc1ccc(C(=C(Cn2ccnc2)c2ccccc2)c2ccc(O)cc2)cc1 | > 90% | > 90% |  |  | 26% |  |
| Oc1ccc(C(=C(Cn2cnnc2)c2ccc(O)c(F)c2)c2ccc(O)cc2)cc1 |  |  | 0% | 0% |  |  |
| CC/C(=C(\c1ccc(O)cc1)c1ccc(OCCN(C)C)cc1)c1ccccc1 |  |  |  |  |  | 10% |
| Oc1ccc(C(=C(Cn2cncn2)c2ccc(O)c(F)c2)c2ccc(O)cc2)cc1 |  |  | 2% | 0% |  |  |
| Oc1ccc(C(Cn2ccnc2)=C(c2ccc(O)cc2)c2ccc(O)cc2)cc1 | > 90% | > 90% |  |  | 26% |  |
| Nc1ccc(C(Cn2cncn2)=C(c2ccc(O)cc2)c2ccc(O)cc2)cc1 |  |  | 0% | 2% |  |  |
| N#CCC(=C(c1ccc(O)cc1)c1ccc(O)cc1)c1ccccc1 | 56% | 49% |  |  |  |  |
| N#CCC(=C(c1ccc(O)cc1)c1ccc(O)cc1)c1ccc(O)cc1 |  |  | 0% | 3% |  |  |
| N#CCC(=C(c1ccc(O)cc1)c1ccc(O)cc1)c1ccc(N)cc1 |  |  | 0% | 0% |  |  |
| Oc1ccc(C(=C(Cn2cncn2)c2ccccc2)c2ccc(O)cc2)cc1 |  |  | 12% | 33% |  |  |
| Oc1ccc(C(Cn2cnnc2)=C(c2ccc(O)cc2)c2ccc(O)cc2)cc1 | > 90% | > 90% |  |  |  |  |
| CCC(=C(c1ccc(O)cc1)c1ccc(O)cc1)c1ccccc1 | 80% | > 90% |  |  |  |  |
| N#CCC(=C(c1ccc(O)cc1)c1ccc(O)cc1)c1ccc(O)c(F)c1 |  |  | 0% | 0% |  |  |
| CCC(=C(c1ccc(O)cc1)c1ccc(OCCN)cc1)c1ccccc1 |  |  |  |  |  | 33% |
